# According to ChEMBL document CHEMBL1131103, “Synthesis and biological evaluation of 2-acyl analogues of paclitaxel (Taxol)” (J Med Chem, 1998):
# Columns and labels:
# Bos taurus [1] = organism: Bos taurus; assay: Polymerizing activity of tubulin in glutamate against bovine brain tubulin homogenate was measured at 0.4 M concentrations; assay type: functional
# Method in brief: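 Purified, electrophoretically homogeneous bovine brain tubulin assembled at room temperature without GTP or Mg²⁺ in 0.4 M monosodium glutamate (from 2 M stock, pH 6.6). Polymer pelleted by centrifugation. IC₅₀ = drug concentration lowering supernatant protein by 50% versus no-drug control. Up to 40 µM. At least three independent experiments, or at least two where IC₅₀ exceeded 40 µM.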
# [2] = system: Panel colon (Carcinoma cell lines); assay: Cytotoxic activity was measured against human colon carcinoma cell lines; assay type: functional, cell-based
# Method in brief: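 HCT116 colon carcinoma monolayers in 96-well plates, 48 h at 37 °C under 5% CO₂. Cell protein measured. IC₅₀ = concentration giving 50% inhibition of the increase in cell protein.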
# Bos taurus [3] = organism: Bos taurus; assay: Polymerizing activity of microtubule protein against the twice cycled microtubule protein; assay type: functional
# Method in brief: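 Twice-cycled microtubule protein, stored in liquid nitrogen, at 1.0 mg/mL final in 0.1 M MES, 1 mM EGTA, 0.5 mM MgCl₂, pH 6.6, 37 °C, no GTP. Compound at 2.5, 5.0 and 10 µM. Absorbance read every 10 s and initial linear slopes taken. EC0.01 = interpolated concentration giving an initial slope of 0.01 A unit/min.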
# [4] = system: Panel ovarian (Carcinoma cell lines); assay: Cytotoxic activity was measured against human Ovarian carcinoma cell lines; assay type: functional, cell-based
# Method in brief: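 Ovarian carcinoma line 1A9, a subclone of A2780, grown as monolayers in 96-well plates for 96 h at 37 °C, 5% CO₂. Cell protein quantitated (Skehan method). IC₅₀ = concentration inhibiting the increase in cell protein by 50%.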
# ptx-10/22 = assay: Relative resistance was measured against human paclitaxel-resistant cell lines; assay type: functional, cell-based; settings: 1A9(PTX22)
# Burkitts lymphoma cell = assay: Cytotoxic activity against was measured human Burkitt lymphoma cell lines.; assay type: functional, cell-based
# Method in brief: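 CA46 Burkitt lymphoma cells in 5.0-mL suspension culture, counted after 24 h at 37 °C under 5% CO₂. IC₅₀ = drug concentration halving the increase in cell number. Highest concentration 100 nM. At least two independent experiments.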
# Bos taurus [5] = organism: Bos taurus; assay: Polymerizing activity of tubulin in glutamate against bovine brain tubulin homogenate was measured at 0.8M concentrations; assay type: functional
# Method in brief: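 Bovine brain tubulin, purified to electrophoretic homogeneity, in 0.8 M monosodium glutamate (from 2 M stock, pH 6.6), room temperature, no GTP. Polymer removed by centrifugation. IC₅₀ = concentration reducing supernatant protein by 50% relative to drug-free control. Maximum 40 µM. At least three independent experiments, or at least two for IC₅₀ over 40 µM.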
Structure (SMILES),IC50 (Bos taurus [1]),IC50 [2],EC0.01 (relative to paclitaxel) (Bos taurus [3]),IC50 [4],relative resistance (ptx-10/22),IC50 (Burkitts lymphoma cell),IC50 (Bos taurus [5])
CC(=O)O[C@H]1C(=O)[C@@]2(C)[C@H]([C@H](OC(=O)c3cccc(C#N)c3)[C@]3(O)C[C@H](OC(=O)[C@H](O)[C@@H](NC(=O)c4ccccc4)c4ccccc4)C(C)=C1C3(C)C)[C@]1(OC(C)=O)CO[C@@H]1C[C@@H]2O,0.63 relative to paclitaxel,1.1 relative to paclitaxel,1,0.32 relative to paclitaxel,1.3,–,–
CC(=O)O[C@H]1C(=O)[C@@]2(C)[C@H]([C@H](OC(=O)c3cccc(Br)c3)[C@]3(O)C[C@H](OC(=O)[C@H](O)[C@@H](NC(=O)c4ccccc4)c4ccccc4)C(C)=C1C3(C)C)[C@]1(OC(C)=O)CO[C@@H]1C[C@@H]2O,0.24 relative to paclitaxel,0.32 relative to paclitaxel,0.8,0.32 relative to paclitaxel,0.42,–,–
CC(=O)O[C@H]1C(=O)[C@@]2(C)[C@H]([C@H](OC(=O)c3ccc(O)cc3)[C@]3(O)C[C@H](OC(=O)[C@H](O)[C@@H](NC(=O)c4ccccc4)c4ccccc4)C(C)=C1C3(C)C)[C@]1(OC(C)=O)CO[C@@H]1C[C@@H]2O,> 1.7 relative to paclitaxel,52 relative to paclitaxel,19,31 relative to paclitaxel,–,3 relative to paclitaxel,> 8.9 relative to paclitaxel
COc1cccc(C(=O)O[C@H]2[C@@H]3[C@]4(OC(C)=O)CO[C@@H]4C[C@H](O)[C@@]3(C)C(=O)[C@H](OC(C)=O)C3=C(C)[C@@H](OC(=O)[C@H](O)[C@@H](NC(=O)c4ccccc4)c4ccccc4)C[C@]2(O)C3(C)C)c1OC,> 1.7 relative to paclitaxel,59 relative to paclitaxel,> 270,> 48 relative to paclitaxel,–,> 3.3 relative to paclitaxel,> 8.9 relative to paclitaxel
CC(=O)O[C@H]1C(=O)[C@@]2(C)[C@H]([C@H](OC(=O)c3cccc(N=[N+]=[N-])c3)[C@]3(O)C[C@H](OC(=O)[C@H](O)[C@@H](NC(=O)c4ccccc4)c4ccccc4)C(C)=C1C3(C)C)[C@]1(OC(C)=O)CO[C@@H]1C[C@@H]2O,0.2 relative to paclitaxel,1.4 relative to paclitaxel,0.37,0.18 relative to paclitaxel,0.27,0.17 relative to paclitaxel,–
CC(=O)O[C@H]1C(=O)[C@@]2(C)[C@H]([C@H](OC(=O)c3cc(F)c(F)c(F)c3)[C@]3(O)C[C@H](OC(=O)[C@H](O)[C@@H](NC(=O)c4ccccc4)c4ccccc4)C(C)=C1C3(C)C)[C@]1(OC(C)=O)CO[C@@H]1C[C@@H]2O,> 1.7 relative to paclitaxel,3.4 relative to paclitaxel,1.8,3.2 relative to paclitaxel,0.62,1.3 relative to paclitaxel,4.7 relative to paclitaxel
CC(=O)O[C@H]1C(=O)[C@@]2(C)[C@H]([C@H](OC(=O)c3cccc(F)c3F)[C@]3(O)C[C@H](OC(=O)[C@H](O)[C@@H](NC(=O)c4ccccc4)c4ccccc4)C(C)=C1C3(C)C)[C@]1(OC(C)=O)CO[C@@H]1C[C@@H]2O,> 1.7 relative to paclitaxel,0.55 relative to paclitaxel,0.8,14 relative to paclitaxel,–,–,> 8.9 relative to paclitaxel
CC(=O)O[C@H]1C(=O)[C@@]2(C)[C@H]([C@H](OC(=O)c3cccc(C(F)(F)F)c3)[C@]3(O)C[C@H](OC(=O)[C@H](O)[C@@H](NC(=O)c4ccccc4)c4ccccc4)C(C)=C1C3(C)C)[C@]1(OC(C)=O)CO[C@@H]1C[C@@H]2O,> 1.7 relative to paclitaxel,3 relative to paclitaxel,1.3,1.4 relative to paclitaxel,–,0.67 relative to paclitaxel,6.7 relative to paclitaxel
CSc1cccc(C(=O)O[C@H]2[C@@H]3[C@]4(OC(C)=O)CO[C@@H]4C[C@H](O)[C@@]3(C)C(=O)[C@H](OC(C)=O)C3=C(C)[C@@H](OC(=O)[C@H](O)[C@@H](NC(=O)c4ccccc4)c4ccccc4)C[C@]2(O)C3(C)C)c1,> 1.7 relative to paclitaxel,–,–,3.3 relative to paclitaxel,0.52,1 relative to paclitaxel,2.7 relative to paclitaxel
CC(=O)O[C@H]1C(=O)[C@@]2(C)[C@H]([C@H](OC(=O)c3cc([N+](=O)[O-])cc([N+](=O)[O-])c3)[C@]3(O)C[C@H](OC(=O)[C@H](O)[C@@H](NC(=O)c4ccccc4)c4ccccc4)C(C)=C1C3(C)C)[C@]1(OC(C)=O)CO[C@@H]1C[C@@H]2O,> 1.7 relative to paclitaxel,3.1 relative to paclitaxel,4.2,20 relative to paclitaxel,–,2.3 relative to paclitaxel,> 8.9 relative to paclitaxel
CC(=O)O[C@H]1C(=O)[C@@]2(C)[C@H]([C@H](OC(=O)c3ccc(Cl)c(Cl)c3)[C@]3(O)C[C@H](OC(=O)[C@H](O)[C@@H](NC(=O)c4ccccc4)c4ccccc4)C(C)=C1C3(C)C)[C@]1(OC(C)=O)CO[C@@H]1C[C@@H]2O,0.41 relative to paclitaxel,0.77 relative to paclitaxel,0.76,1 relative to paclitaxel,0.27,–,–
COc1cc(C(=O)O[C@H]2[C@@H]3[C@]4(OC(C)=O)CO[C@@H]4C[C@H](O)[C@@]3(C)C(=O)[C@H](OC(C)=O)C3=C(C)[C@@H](OC(=O)[C@H](O)[C@@H](NC(=O)c4ccccc4)c4ccccc4)C[C@]2(O)C3(C)C)cc(OC)c1OC,> 1.7 relative to paclitaxel,110 relative to paclitaxel,32,> 48 relative to paclitaxel,–,> 3.3 relative to paclitaxel,> 8.9 relative to paclitaxel
CC(=O)O[C@H]1C(=O)[C@@]2(C)[C@H]([C@H](OC(=O)c3cc(F)cc(F)c3)[C@]3(O)C[C@H](OC(=O)[C@H](O)[C@@H](NC(=O)c4ccccc4)c4ccccc4)C(C)=C1C3(C)C)[C@]1(OC(C)=O)CO[C@@H]1C[C@@H]2O,0.29 relative to paclitaxel,0.36 relative to paclitaxel,0.6,0.12 relative to paclitaxel,1.1,–,–
CC(=O)O[C@H]1C(=O)[C@@]2(C)[C@H]([C@H](OC(=O)c3cc(F)ccc3F)[C@]3(O)C[C@H](OC(=O)[C@H](O)[C@@H](NC(=O)c4ccccc4)c4ccccc4)C(C)=C1C3(C)C)[C@]1(OC(C)=O)CO[C@@H]1C[C@@H]2O,0.29 relative to paclitaxel,0.44 relative to paclitaxel,0.34,0.67 relative to paclitaxel,0.57,0.67 relative to paclitaxel,–
CC(=O)O[C@H]1C(=O)[C@@]2(C)[C@H]([C@H](OC(=O)c3cc(Cl)cc(Cl)c3)[C@]3(O)C[C@H](OC(=O)[C@H](O)[C@@H](NC(=O)c4ccccc4)c4ccccc4)C(C)=C1C3(C)C)[C@]1(OC(C)=O)CO[C@@H]1C[C@@H]2O,0.91 relative to paclitaxel,0.51 relative to paclitaxel,0.44,0.38 relative to paclitaxel,0.48,0.67 relative to paclitaxel,–
CC(=O)O[C@H]1C(=O)[C@@]2(C)[C@H]([C@H](OC(=O)c3ccc(Cl)cc3)[C@]3(O)C[C@H](OC(=O)[C@H](O)[C@@H](NC(=O)c4ccccc4)c4ccccc4)C(C)=C1C3(C)C)[C@]1(OC(C)=O)CO[C@@H]1C[C@@H]2O,> 1.7 relative to paclitaxel,–,–,7.6 relative to paclitaxel,–,1.3 relative to paclitaxel,> 8.9 relative to paclitaxel
CC(=O)O[C@H]1C(=O)[C@@]2(C)[C@H]([C@H](OC(=O)c3ccccc3N=[N+]=[N-])[C@]3(O)C[C@H](OC(=O)[C@H](O)[C@@H](NC(=O)c4ccccc4)c4ccccc4)C(C)=C1C3(C)C)[C@]1(OC(C)=O)CO[C@@H]1C[C@@H]2O,0.38 relative to paclitaxel,0.36 relative to paclitaxel,0.7,0.77 relative to paclitaxel,0.67,–,–
CC(=O)O[C@H]1C(=O)[C@@]2(C)[C@H]([C@H](OC(=O)c3cccc(Cl)c3)[C@]3(O)C[C@H](OC(=O)[C@H](O)[C@@H](NC(=O)c4ccccc4)c4ccccc4)C(C)=C1C3(C)C)[C@]1(OC(C)=O)CO[C@@H]1C[C@@H]2O,0.3 relative to paclitaxel,1.7 relative to paclitaxel,0.92,0.05 relative to paclitaxel,2.9,0.67 relative to paclitaxel,–
COc1ccc(OC)c(C(=O)O[C@H]2[C@@H]3[C@]4(OC(C)=O)CO[C@@H]4C[C@H](O)[C@@]3(C)C(=O)[C@H](OC(C)=O)C3=C(C)[C@@H](OC(=O)[C@H](O)[C@@H](NC(=O)c4ccccc4)c4ccccc4)C[C@]2(O)C3(C)C)c1,0.2 relative to paclitaxel,0.14 relative to paclitaxel,0.5,0.12 relative to paclitaxel,0.76,0.67 relative to paclitaxel,–
CC(=O)O[C@H]1C(=O)[C@@]2(C)[C@H]([C@H](OC(=O)c3cccc(F)c3)[C@]3(O)C[C@H](OC(=O)[C@H](O)[C@@H](NC(=O)c4ccccc4)c4ccccc4)C(C)=C1C3(C)C)[C@]1(OC(C)=O)CO[C@@H]1C[C@@H]2O,1.2 relative to paclitaxel,0.45 relative to paclitaxel,0.7,0.4 relative to paclitaxel,0.96,–,2.6 relative to paclitaxel
COc1cccc(C(=O)O[C@H]2[C@@H]3[C@]4(OC(C)=O)CO[C@@H]4C[C@H](O)[C@@]3(C)C(=O)[C@H](OC(C)=O)C3=C(C)[C@@H](OC(=O)[C@H](O)[C@@H](NC(=O)c4ccccc4)c4ccccc4)C[C@]2(O)C3(C)C)c1,0.22 relative to paclitaxel,0.35 relative to paclitaxel,0.5,0.095 relative to paclitaxel,0.71,0.27 relative to paclitaxel,–
